“Also recorded” adds a separate entry of the source.
How the values were obtained:
[1] = target: hNav1.7 channels (Homo sapiens, UniProt Q15858); assay: cell-based; settings: for inhibitory activity against Nav1.7 (in words): HEK293 cells stably expressing hNav1.7; for activity toward Nav1.7 relative to 10h: higher than that of 10h; for Nav1.7/Nav1.5 selectivity (in words): Nav1.7 versus Nav1.5
[2] = test system: neuronal excitability of small-diameter DRG neurons; assay: Firing frequency of DRG neurons; format: cell-based, mouse; settings: 500 ms current injection, 10 and 100 nmol/L
[3] = test system: native sodium currents in mouse DRG neurons; assay: Native sodium currents in isolated DRG neurons; format: cell-based; settings: for reduction of sodium current amplitude: mouse DRG neurons
[4] = target: hNav1.5 channels (Homo sapiens, UniProt Q14524); assay: Whole-cell voltage-clamp on human Nav1.5 channels stably expressed in CHL cells; format: cell-based
Method in brief: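 CHL cells stably expressing hNav1.5 were selected in G418 (500 µg/mL), plated on poly-L-lysine coverslips and used within 24 h. Whole-cell voltage clamp at room temperature, with CsF pipette and NaCl bath (pH 7.3); DMSO ≤0.5% final. After 5 min at −80 mV: hold −40 mV, 20 ms prepulse to −150 mV, 10 ms pulse to 0 mV at 1 Hz. Peak IDrug/IControl was fitted to a 3-parameter Hill equation for IC50.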

[5] = test system: acetic acid-induced writhing in ICR mice; assay: Acetic acid-induced writhing test; format: in vivo, mouse; settings: i.p. 30 min before 1.5% acetic acid, writhes counted for 30 min
Method in brief: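 Male ICR mice (22–28 g) received test compound i.p. in 5% DMSO/95% (0.5% carboxymethyl cellulose sodium) at 0.2 mL/10 g, 30 min before i.p. 1.5% acetic acid (10 mL/kg). Writhes, defined as abdominal contraction with body elongation and hind-limb extension, were counted over 30 min under blinded assessment. Indomethacin 30 mg/kg p.o. was given 60 min prior as reference. n = 6–12; one-way ANOVA.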

Sequence of hNav1.5 channels (Q14524 whole entry): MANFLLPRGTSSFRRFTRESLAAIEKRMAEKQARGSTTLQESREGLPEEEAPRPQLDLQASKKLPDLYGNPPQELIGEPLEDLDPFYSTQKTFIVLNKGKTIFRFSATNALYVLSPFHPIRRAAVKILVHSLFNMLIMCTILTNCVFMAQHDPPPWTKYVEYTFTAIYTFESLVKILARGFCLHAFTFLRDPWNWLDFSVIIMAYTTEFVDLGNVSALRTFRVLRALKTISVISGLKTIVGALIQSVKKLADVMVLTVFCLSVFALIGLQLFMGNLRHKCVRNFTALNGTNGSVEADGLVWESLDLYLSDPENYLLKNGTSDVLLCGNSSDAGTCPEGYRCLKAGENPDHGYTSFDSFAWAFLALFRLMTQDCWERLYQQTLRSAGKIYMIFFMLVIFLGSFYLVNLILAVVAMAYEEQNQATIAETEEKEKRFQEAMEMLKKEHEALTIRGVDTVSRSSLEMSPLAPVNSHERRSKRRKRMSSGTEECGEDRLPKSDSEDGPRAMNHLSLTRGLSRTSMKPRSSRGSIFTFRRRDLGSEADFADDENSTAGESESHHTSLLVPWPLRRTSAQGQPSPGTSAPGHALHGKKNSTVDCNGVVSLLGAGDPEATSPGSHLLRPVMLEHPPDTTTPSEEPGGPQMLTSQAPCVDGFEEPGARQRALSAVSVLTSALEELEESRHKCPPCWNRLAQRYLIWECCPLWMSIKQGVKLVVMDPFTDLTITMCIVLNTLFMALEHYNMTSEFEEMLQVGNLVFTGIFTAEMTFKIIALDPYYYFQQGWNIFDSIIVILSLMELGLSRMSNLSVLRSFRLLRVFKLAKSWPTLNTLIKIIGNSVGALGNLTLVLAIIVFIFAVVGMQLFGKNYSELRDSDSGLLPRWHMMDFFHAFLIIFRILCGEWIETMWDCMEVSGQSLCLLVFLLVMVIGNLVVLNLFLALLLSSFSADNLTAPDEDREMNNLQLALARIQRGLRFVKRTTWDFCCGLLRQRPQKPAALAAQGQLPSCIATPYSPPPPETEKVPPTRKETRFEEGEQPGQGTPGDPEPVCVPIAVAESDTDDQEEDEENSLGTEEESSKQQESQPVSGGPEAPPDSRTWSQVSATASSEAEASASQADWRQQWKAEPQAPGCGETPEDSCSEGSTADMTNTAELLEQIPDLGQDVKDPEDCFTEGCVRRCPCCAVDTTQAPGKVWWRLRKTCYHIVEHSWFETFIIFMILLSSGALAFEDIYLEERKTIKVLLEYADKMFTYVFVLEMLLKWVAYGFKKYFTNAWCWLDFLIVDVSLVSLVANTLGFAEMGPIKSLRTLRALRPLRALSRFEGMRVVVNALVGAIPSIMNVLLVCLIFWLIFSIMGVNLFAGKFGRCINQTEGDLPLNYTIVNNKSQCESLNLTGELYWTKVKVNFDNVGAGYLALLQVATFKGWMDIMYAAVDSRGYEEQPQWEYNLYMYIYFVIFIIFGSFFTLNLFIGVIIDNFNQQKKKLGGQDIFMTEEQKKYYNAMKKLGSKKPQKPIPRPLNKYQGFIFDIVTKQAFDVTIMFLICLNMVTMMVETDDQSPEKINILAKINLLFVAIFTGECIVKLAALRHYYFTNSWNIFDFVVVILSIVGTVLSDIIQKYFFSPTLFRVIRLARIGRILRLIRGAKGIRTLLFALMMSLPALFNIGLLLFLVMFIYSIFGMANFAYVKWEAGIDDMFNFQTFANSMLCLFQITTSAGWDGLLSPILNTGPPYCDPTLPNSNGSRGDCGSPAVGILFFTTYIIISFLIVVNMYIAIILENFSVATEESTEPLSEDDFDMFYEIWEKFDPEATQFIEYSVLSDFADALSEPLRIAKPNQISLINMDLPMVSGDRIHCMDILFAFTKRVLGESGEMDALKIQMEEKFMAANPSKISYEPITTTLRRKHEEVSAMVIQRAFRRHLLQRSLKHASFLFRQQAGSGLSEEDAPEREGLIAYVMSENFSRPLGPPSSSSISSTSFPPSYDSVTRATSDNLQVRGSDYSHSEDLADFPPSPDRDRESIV

CNCC(CC12CCC(c3ccccc31)c1ccccc12)Oc1ccc(S(=O)(=O)Nc2ncns2)cc1C#N (centres unmarked) [9a, 3-cyano-4-((1-(9,10-dihydro-9,10-ethanoanthracen-9-yl)-3-(methylamino)propan-2-yl)oxy)-N-(1,2,4-thiadiazol-5-yl)benzenesulfonamide]
inhibitory activity against Nav1.7 (in words) [1]: not as good as that of MPT

CCNCC(CC12CCC(c3ccccc31)c1ccccc12)Oc1ccc(S(=O)(=O)Nc2ncns2)cc1C#N (centres unmarked) [9b, 3-cyano-4-((1-(9,10-dihydro-9,10-ethanoanthracen-9-yl)-3-(ethylamino)propan-2-yl)oxy)-N-(1,2,4-thiadiazol-5-yl)benzenesulfonamide]
inhibitory activity against Nav1.7 (in words) [1]: not as good as that of MPT

CC(C)NCC(CC12CCC(c3ccccc31)c1ccccc12)Oc1ccc(S(=O)(=O)Nc2ncns2)cc1C#N (centres unmarked) [9c, 3-cyano-4-((1-(9,10-dihydro-9,10-ethanoanthracen-9-yl)-3-(isopropylamino)propan-2-yl)oxy)-N-(1,2,4-thiadiazol-5-yl)benzenesulfonamide]
inhibitory activity against Nav1.7 (in words) [1]: not as good as that of MPT

CCN(C)CC(CCC12CCC(c3ccccc31)c1ccccc12)Oc1ccc(S(=O)(=O)Nc2ncns2)cc1C#N (centres unmarked) [10b, 3-cyano-4-((4-(9,10-dihydro-9,10-ethanoanthracen-9-yl)-1-(ethyl(methyl)amino)butan-2-yl)oxy)-N-(1,2,4-thiadiazol-5-yl)benzenesulfonamide]
inhibitory activity against Nav1.7 (in words) [1]: weak

CC(C)N(C)CC(CCC12CCC(c3ccccc31)c1ccccc12)Oc1ccc(S(=O)(=O)Nc2ncns2)cc1C#N (centres unmarked) [10c, 3-cyano-4-((4-(9,10-dihydro-9,10-ethanoanthracen-9-yl)-1-(isopropyl(methyl)amino)butan-2-yl)oxy)-N-(1,2,4-thiadiazol-5-yl)benzenesulfonamide]
inhibitory activity against Nav1.7 (in words) [1]: maintained the activity of 10a

C=CCN(C)CC(CCC12CCC(c3ccccc31)c1ccccc12)Oc1ccc(S(=O)(=O)Nc2ncns2)cc1C#N (centres unmarked) [10d, 4-((1-(allyl(methyl)amino)-4-(9,10-dihydro-9,10-ethanoanthracen-9-yl)butan-2-yl)oxy)-3-cyano-N-(1,2,4-thiadiazol-5-yl)benzenesulfonamide]
inhibitory activity against Nav1.7 (in words) [1]: weak

C#CCN(C)CC(CCC12CCC(c3ccccc31)c1ccccc12)Oc1ccc(S(=O)(=O)Nc2ncns2)cc1C#N (centres unmarked) [10e, 3-cyano-4-((4-(9,10-dihydro-9,10-ethanoanthracen-9-yl)-1-(methyl(prop-2-yn-1-yl)amino)butan-2-yl)oxy)-N-(1,2,4-thiadiazol-5-yl)benzenesulfonamide]
inhibitory activity against Nav1.7 (in words) [1]: maintained the activity of 10a

CN(CCc1ccccc1)CC(CCC12CCC(c3ccccc31)c1ccccc12)Oc1ccc(S(=O)(=O)Nc2ncns2)cc1C#N (centres unmarked) [10f, 3-cyano-4-((4-(9,10-dihydro-9,10-ethanoanthracen-9-yl)-1-(methyl(phenethyl)amino)butan-2-yl)oxy)-N-(1,2,4-thiadiazol-5-yl)benzenesulfonamide]
inhibitory activity against Nav1.7 (in words) [1]: weak

CN(Cc1ccc(C(F)(F)F)cc1)CC(CCC12CCC(c3ccccc31)c1ccccc12)Oc1ccc(S(=O)(=O)Nc2ncns2)cc1C#N (centres unmarked) [10g, 3-cyano-4-((4-(9,10-dihydro-9,10-ethanoanthracen-9-yl)-1-(methyl(4-(trifluoromethyl)benzyl)amino)butan-2-yl)oxy)-N-(1,2,4-thiadiazol-5-yl)benzenesulfonamide]
inhibitory activity against Nav1.7 (in words) [1]: maintained the activity of 10a

CCOCC(CCC12CCC(c3ccccc31)c1ccccc12)Oc1ccc(S(=O)(=O)Nc2ncns2)cc1C#N (centres unmarked) [10i, 3-cyano-4-((4-(9,10-dihydro-9,10-ethanoanthracen-9-yl)-1-ethoxybutan-2-yl)oxy)-N-(1,2,4-thiadiazol-5-yl)benzenesulfonamide]
activity toward Nav1.7 relative to 10h [1]: 10 times

N#Cc1cc(S(=O)(=O)Nc2ncns2)ccc1OC(CCC12CCC(c3ccccc31)c1ccccc12)COCc1ccccc1 (centres unmarked) [10j, 4-((1-(benzyloxy)-4-(9,10-dihydro-9,10-ethanoanthracen-9-yl)butan-2-yl)oxy)-3-cyano-N-(1,2,4-thiadiazol-5-yl)benzenesulfonamide]
activity toward Nav1.7 relative to 10h [1]: 10 times

CN(C)CCOCC(CCC12CCC(c3ccccc31)c1ccccc12)Oc1ccc(S(=O)(=O)Nc2ncns2)cc1C#N (centres unmarked) [10k, 3-cyano-4-((4-(9,10-dihydro-9,10-ethanoanthracen-9-yl)-1-(2-(dimethylamino)ethoxy)butan-2-yl)oxy)-N-(1,2,4-thiadiazol-5-yl)benzenesulfonamide]
IC50 [1]: ~10 nM
Nav1.7/Nav1.5 selectivity (in words) [1]: well maintained

CNCCOCC(CCC12CCC(c3ccccc31)c1ccccc12)Oc1ccc(S(=O)(=O)Nc2ncns2)cc1C#N (centres unmarked) [10l, 3-cyano-4-((4-(9,10-dihydro-9,10-ethanoanthracen-9-yl)-1-(2-(methylamino)ethoxy)butan-2-yl)oxy)-N-(1,2,4-thiadiazol-5-yl)benzenesulfonamide]
IC50 [1]: ~10 nM
Nav1.7/Nav1.5 selectivity (in words) [1]: well maintained

CN1CC(OCC(CCC23CCC(c4ccccc42)c2ccccc23)Oc2ccc(S(=O)(=O)Nc3ncns3)cc2C#N)C1 (centres unmarked) [10m, 3-cyano-4-((4-(9,10-dihydro-9,10-ethanoanthracen-9-yl)-1-((1-methylazetidin-3-yl)oxy)butan-2-yl)oxy)-N-(1,2,4-thiadiazol-5-yl)benzenesulfonamide]
IC50 [1]: 2.98 nM

N#Cc1cc(S(=O)(=O)Nc2ncns2)ccc1OC(CCC12CCC(c3ccccc31)c1ccccc12)COCCN1CCC1 (centres unmarked) [10n, 4-((1-(2-(azetidin-1-yl)ethoxy)-4-(9,10-dihydro-9,10-ethanoanthracen-9-yl)butan-2-yl)oxy)-3-cyano-N-(1,2,4-thiadiazol-5-yl)benzenesulfonamide]
IC50 [1]: 5.38 nM
Nav1.7/Nav1.5 selectivity (in words) [1]: good selectivity

N#Cc1cc(S(=O)(=O)Nc2ncns2)ccc1OC(CCC12CCC(c3ccccc31)c1ccccc12)COCCN1CCCC1 (centres unmarked) [10o, 3-cyano-4-((4-(9,10-dihydro-9,10-ethanoanthracen-9-yl)-1-(2-(pyrrolidin-1-yl)ethoxy)butan-2-yl)oxy)-N-(1,2,4-thiadiazol-5-yl)benzenesulfonamide]
effect on action potentials / firing frequency (in words) [2]: dramatically suppressed depolarizing current-elicited neuronal discharge; also recorded: dose-dependently suppressed
reduction of sodium current amplitude ([3]; 10 nmol/L): 24% ± 6%
reduction of sodium current amplitude ([3]; 100 nmol/L): 40% ± 6%
effect on native sodium currents (in words) ([3]; mouse small-sized DRG neurons, 10 and 100 nmol/L): dose-dependently decreased the sodium currents
IC50 [4]: 33600 nM
IC50 [1]: 0.64 ± 0.3 nM
selectivity for Nav1.7 over Nav1.5 ([1]; from the Nav1.5 and Nav1.7 IC50): > 50 000 times
effect on acetic acid-induced writhing (in words) [5]: dose-dependently decreased

N#Cc1cc(S(=O)(=O)Nc2ncns2)ccc1OC(CCC12CCC(c3ccccc31)c1ccccc12)COCCN1CCCCC1 (centres unmarked) [10p, 3-cyano-4-((4-(9,10-dihydro-9,10-ethanoanthracen-9-yl)-1-(2-(piperidin-1-yl)ethoxy)butan-2-yl)oxy)-N-(1,2,4-thiadiazol-5-yl)benzenesulfonamide]
IC50 [1]: 12.5 nM
Nav1.7/Nav1.5 selectivity (in words) [1]: good selectivity

N#Cc1cc(S(=O)(=O)Nc2ncns2)ccc1OC(CCC12CCC(c3ccccc31)c1ccccc12)COCCN1CCOCC1 (centres unmarked) [10q, 3-cyano-4-((4-(9,10-dihydro-9,10-ethanoanthracen-9-yl)-1-(2-morpholinoethoxy)butan-2-yl)oxy)-N-(1,2,4-thiadiazol-5-yl)benzenesulfonamide]
IC50 [1]: 33.5 nM
Nav1.7/Nav1.5 selectivity (in words) [1]: good selectivity

Nc1[nH]ncc1-c1cc(Cl)ccc1Oc1cc(F)c(S(=O)(=O)Nc2cscn2)cc1Cl [PF-05089771, 4-[2-(5-Amino-1H-pyrazol-4-yl)-4-chlorophenoxy]-5-chloro-2-fluoro-N-1,3-thiazol-4-ylbenzenesulfonamide, reference compound]
effect on action potentials / firing frequency (in words) [2]: dose-dependently suppressed
effect on acetic acid-induced writhing (in words) [5]: dose-dependently decreased

— publication PMC7471454 (Acta Pharmacologica Sinica, 2019)
